In ChEMBL document CHEMBL3351861, “New synthetic sulfone derivatives inhibit growth, adhesion and the leucine arylamidase APE2 gene expression of Candida albicans in vitro” (2015):
≈ marks a conversion by molar mass, not a printed value.

Assays:
[1] = test system: Candida albicans; experiment: Antifungal activity against Candida albicans CAI4 expressing delta-efg1 gene assessed as growth inhibition at 16 ug/ml by CLSI M27-A3 method; format: functional; settings: read-out: GI
In short: (§1)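 CLSI M27-A3 broth microdilution in RPMI. Final inoculum 0.5×10^2 to 2.5×10^3 cells/ml. Seven two-fold concentrations from 0.25 to 16 µg/ml, with DMSO held at 0.09% (v/v) in all wells. Compound-free growth controls and sterility controls are run for each strain. […] Triplicate on three occasions.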

[2] = test system: Candida albicans; experiment: Inhibition of cell adhesion of compound pre-treated Candida albicans CAI4 expressing delta-efg1 gene to human Caco2 cells assessed as cell adhesion level at 8 ug/ml pre-incubated for 18 hrs by colony counting method (reference value: 2.1 +/- 3.52%); format: functional, Caco-2; design: scale not given: the % may be the effect or the level left
[3] = test system: Candida albicans; experiment: Antifungal activity against Candida albicans CAI4 expressing delta-efg1 gene assessed as growth inhibition at 4 ug/ml by CLSI M27-A3 method; format: functional; settings: read-out: GI; in short: as §1
[4] = test system: Candida albicans; experiment: Inhibition of cell adhesion of compound pre-treated Candida albicans 90028 to human Caco2 cells assessed as cell adhesion level at 16 ug/ml pre-incubated for 18 hrs by colony counting method (reference value: 1.58 +/- 0.67%); format: functional, Caco-2; design: scale not given: the % may be the effect or the level left
[5] = test system: Candida albicans; experiment: Inhibition of cell adhesion of compound pre-treated Candida albicans CAI4 expressing delta-cph1 (CPH1) gene to human Caco2 cells assessed as cell adhesion level at 2 ug/ml pre-incubated for 18 hrs by colony counting method (reference value: 5.37 +/- 12.4%); format: functional, Caco-2; design: scale not given: the % may be the effect or the level left
[6] = test system: Candida albicans; experiment: Inhibition of cell adhesion of compound pre-treated Candida albicans CAI4 expressing delta-efg1 gene to human Caco2 cells assessed as cell adhesion level at 16 ug/ml pre-incubated for 18 hrs by colony counting method (reference value: 2.1 +/- 3.52%); format: functional, Caco-2; design: scale not given: the % may be the effect or the level left
[7] = test system: Candida albicans; experiment: Antifungal activity against Candida albicans CAI4 expressing delta-efg1 (EFG1) gene assessed as growth inhibition at by CLSI M27-A3 method; format: functional
[8] = test system: Candida albicans; experiment: Antifungal activity against Candida albicans CAI4 expressing delta-cph1 (CPH1) gene assessed as growth inhibition at 4 ug/ml by CLSI M27-A3 method; format: functional; settings: read-out: GI
In short: (§2)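 CLSI M27-A3 broth microdilution in RPMI, read after 48 h. Strains pre-grown 18 h in YEPD at 30°C. Final inoculum 0.5×10^2–2.5×10^3 cells/ml. Two-fold dilutions in RPMI came from a 1600 µg/ml stock in water with 9% DMSO; final DMSO was 0.09%. OD405 read, % inhibition = 100 − (CTW−SCW)/(GCW−SCW). Triplicate on three occasions, mean±SD.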

[9] = test system: Candida albicans; experiment: Antifungal activity against Candida albicans CAI4 expressing delta-efg1 gene assessed as growth inhibition at 0.25 ug/ml by CLSI M27-A3 method; format: functional; settings: read-out: GI; in short: as §2
[10] = test system: Candida albicans; experiment: Antifungal activity against Candida albicans CAI4 expressing delta-efg1 (EFG1) gene assessed as growth inhibition at 16 ug/ml by CLSI M27-A3 method; format: functional; settings: read-out: GI; in short: as §2
[11] = test system: Candida albicans; experiment: Antifungal activity against Candida albicans CAI4 expressing delta-efg1 gene assessed as growth inhibition at 2 ug/ml by CLSI M27-A3 method; format: functional; settings: read-out: GI; in short: as §1
[12] = test system: Candida albicans; experiment: Inhibition of cell adhesion of compound pre-treated Candida albicans CAI4 expressing delta-efg1/delta-cph1 gene to human Caco2 cells assessed as cell adhesion level at 16 ug/ml pre-incubated for 18 hrs by colony counting method (reference value: 1.22 +/- 0.78%); format: functional, Caco-2; design: scale not given: the % may be the effect or the level left
[13] = test system: Candida albicans; experiment: Antifungal activity against Candida albicans CAI4 expressing delta-efg1 gene assessed as growth inhibition at by CLSI M27-A3 method; format: functional; in short: as §1
[14] = test system: Candida albicans; experiment: Antifungal activity against Candida albicans 90028 assessed as growth inhibition at 0.5 ug/ml by CLSI M27-A3 method; format: functional; settings: read-out: GI; in short: as §2
[15] = test system: Candida albicans; experiment: Antifungal activity against Candida albicans CAI4 expressing delta-cph1 gene assessed as growth inhibition at by CLSI M27-A3 method; format: functional
[16] = test system: Candida albicans; experiment: Inhibition of cell adhesion of compound pre-treated Candida albicans CAI4 expressing delta-efg1/delta-cph1 gene to human Caco2 cells assessed as cell adhesion level at 8 ug/ml pre-incubated for 18 hrs by colony counting method (reference value: 1.22 +/- 0.78%); format: functional, Caco-2; design: scale not given: the % may be the effect or the level left
[17] = test system: Candida albicans; experiment: Antifungal activity against Candida albicans CAI4 expressing delta-efg1 gene assessed as growth inhibition at 8 ug/ml by CLSI M27-A3 method; format: functional; settings: read-out: GI; in short: as §1
[18] = test system: Candida albicans; experiment: Antifungal activity against Candida albicans CAI4 expressing delta-cph1/delta-efg1 gene assessed as growth inhibition at 8 ug/ml by CLSI M27-A3 method; format: functional; settings: read-out: GI; in short: as §2
[19] = test system: Candida albicans; experiment: Antifungal activity against Candida albicans CAI4 expressing delta-cph1 gene assessed as growth inhibition at 0.5 ug/ml by CLSI M27-A3 method; format: functional; settings: read-out: GI; in short: as §2
[20] = test system: Candida albicans; experiment: Inhibition of cell adhesion of compound pre-treated Candida albicans CAI4 expressing delta-efg1 gene to human Caco2 cells assessed as cell adhesion level at 2 ug/ml pre-incubated for 18 hrs by colony counting method (reference value: 2.1 +/- 3.52%); format: functional, Caco-2; design: scale not given: the % may be the effect or the level left
[21] = test system: Candida albicans; experiment: Inhibition of cell adhesion of compound pre-treated Candida albicans 90028 to human Caco2 cells assessed as cell adhesion level at 8 ug/ml pre-incubated for 18 hrs by colony counting method (reference value: 1.58 +/- 0.67%); format: functional, Caco-2; design: scale not given: the % may be the effect or the level left
[22] = test system: Candida albicans; experiment: Antifungal activity against Candida albicans CAI4 expressing delta-cph1/delta-efg1 gene assessed as growth inhibition at 2 ug/ml by CLSI M27-A3 method; format: functional; settings: read-out: GI; in short: as §2
[23] = test system: Candida albicans; experiment: Inhibition of cell adhesion of compound pre-treated Candida albicans SC5314 to human Caco2 cells assessed as cell adhesion level at 16 ug/ml pre-incubated for 18 hrs by colony counting method (reference value: 1.1 +/- 1.1%); format: functional, Caco-2; design: scale not given: the % may be the effect or the level left
[24] = test system: Candida albicans; experiment: Inhibition of cell adhesion of compound pre-treated Candida albicans CAI4 expressing delta-cph1 (CPH1) gene to human Caco2 cells assessed as cell adhesion level at 8 ug/ml pre-incubated for 18 hrs by colony counting method (reference value: 5.37 +/- 12.4%); format: functional, Caco-2; design: scale not given: the % may be the effect or the level left
[25] = test system: Candida albicans; experiment: Antifungal activity against Candida albicans CAI4 expressing delta-efg1 gene assessed as growth inhibition at 1 ug/ml by CLSI M27-A3 method; format: functional; settings: read-out: GI; in short: as §1
[26] = test system: Candida albicans; experiment: Antifungal activity against Candida albicans CAI4 expressing delta-cph1 gene assessed as growth inhibition at 2 ug/ml by CLSI M27-A3 method; format: functional; settings: read-out: GI; in short: as §2
[27] = test system: Candida albicans; experiment: Antifungal activity against Candida albicans 90028 assessed as growth inhibition at 0.25 ug/ml by CLSI M27-A3 method; format: functional; settings: read-out: GI; in short: as §2
[28] = test system: Candida albicans; experiment: Antifungal activity against Candida albicans 90028 assessed as growth inhibition at 1 ug/ml by CLSI M27-A3 method; format: functional; settings: read-out: GI; in short: as §2
[29] = test system: Candida albicans; experiment: Antifungal activity against Candida albicans CAI4 expressing delta-cph1/delta-efg1 gene assessed as growth inhibition at 16 ug/ml by CLSI M27-A3 method; format: functional; settings: read-out: GI; in short: as §2
[30] = test system: Candida albicans; experiment: Antifungal activity against Candida albicans CAI4 expressing delta-cph1/delta-efg1 gene assessed as growth inhibition at 0.5 ug/ml by CLSI M27-A3 method; format: functional; settings: read-out: GI; in short: as §2
[31] = test system: Candida albicans; experiment: Inhibition of cell adhesion of compound pre-treated Candida albicans CAI4 expressing delta-cph1 (CPH1) gene to human Caco2 cells assessed as cell adhesion level at 16 ug/ml pre-incubated for 18 hrs by colony counting method (reference value: 5.37 +/- 12.4%); format: functional, Caco-2; design: scale not given: the % may be the effect or the level left

MIC90 [7] | MIC90 [13] | MIC90 [15] | SMILES | inhibition of growth at 16 µg/mL [1] | Activity [2] | inhibition of growth at 4 µg/mL [3] | Activity [4] | Activity [5] | Activity [6] | inhibition of growth at 4 µg/mL [8] | inhibition of growth at 0.25 µg/mL [9] | inhibition of growth at 16 µg/mL [10] | inhibition of growth at 2 µg/mL [11] | Activity [12] | inhibition of growth at 0.5 µg/mL [14] | Activity [16] | inhibition of growth at 8 µg/mL [17] | inhibition of growth at 8 µg/mL [18] | inhibition of growth at 0.5 µg/mL [19] | Activity [20] | further results
4 µg/mL (≈ 9.45 µM) | 4 µg/mL (≈ 9.45 µM) | 4 µg/mL (≈ 9.45 µM) | NNc1ccc(S(=O)(=O)C(Cl)(Br)Br)cc1[N+](=O)[O-] | 100% | 0.63% | 100% | 1.6% | 1.86% | 0.81% | 99.1% | 70.8% | 99.8% | 99.7% | 2.25% | 81.8% | 1.66% | 100% | 100% | 96.6% | 1.32% | Activity [21]: 2.66%; inhibition of growth at 2 µg/mL [22]: 100%; Activity [23]: 0.8%; Activity [24]: 0.9%; inhibition of growth at 1 µg/mL [25]: 99.5%; inhibition of growth at 2 µg/mL [26]: 100%; inhibition of growth at 0.25 µg/mL [27]: 17%; inhibition of growth at 1 µg/mL [28]: 97.4%; inhibition of growth at 16 µg/mL [29]: 100%; inhibition of growth at 0.5 µg/mL [30]: 97%; Activity [31]: 0.78%
16 µg/mL (≈ 41.7 µM) | 16 µg/mL (≈ 41.7 µM) | 16 µg/mL (≈ 41.7 µM) | O=[N+]([O-])c1cc(S(=O)(=O)C(Cl)(Cl)Br)ccc1Cl | 99.6% | 0.49% | 99% | 0.68% | 2.38% | 0.99% | 99.7% | 98.4% | 99.5% | 98.9% | 0.43% | 98.7% | 0.38% | 99.5% | 99.4% | 97.4% | 0.9% | Activity [21]: 2.2%; inhibition of growth at 2 µg/mL [22]: 98.8%; Activity [23]: 0.71%; Activity [24]: 2.78%; inhibition of growth at 1 µg/mL [25]: 98.5%; inhibition of growth at 2 µg/mL [26]: 98.9%; inhibition of growth at 0.25 µg/mL [27]: 98.6%; inhibition of growth at 1 µg/mL [28]: 98.8%; inhibition of growth at 16 µg/mL [29]: 99.5%; inhibition of growth at 0.5 µg/mL [30]: 98.6%; Activity [31]: 0.48%

SMILES | MIC90 [7] | MIC90 [13] | MIC90 [15] | inhibition of growth at 16 µg/mL [1] | Activity [2] | inhibition of growth at 4 µg/mL [3] | Activity [4] | Activity [5] | Activity [6] | inhibition of growth at 4 µg/mL [8] | inhibition of growth at 0.25 µg/mL [9] | inhibition of growth at 16 µg/mL [10] | inhibition of growth at 2 µg/mL [11] | Activity [12] | inhibition of growth at 0.5 µg/mL [14] | Activity [16] | inhibition of growth at 8 µg/mL [17] | inhibition of growth at 8 µg/mL [18] | inhibition of growth at 0.5 µg/mL [19] | Activity [20] | further results
O=[N+]([O-])c1cc(S(=O)(=O)C(Cl)Cl)ccc1Cl | 16 µg/mL (≈ 52.5 µM) | 16 µg/mL (≈ 52.5 µM) | 16 µg/mL (≈ 52.5 µM) | 99.5% | 0.69% | 99.5% | 1.19% | 1.43% | 1.06% | 98.7% | 99.1% | 99.2% | 99.4% | 0.42% | 99.1% | 0.48% | 99.4% | 99.4% | 99.1% | 1.1% | Activity [21]: 2.05%; inhibition of growth at 2 µg/mL [22]: 99.1%; Activity [23]: 0.68%; Activity [24]: 0.71%; inhibition of growth at 1 µg/mL [25]: 99.4%; inhibition of growth at 2 µg/mL [26]: 99%; inhibition of growth at 0.25 µg/mL [27]: 99.1%; inhibition of growth at 1 µg/mL [28]: 99.2%; inhibition of growth at 16 µg/mL [29]: 99.7%; inhibition of growth at 0.5 µg/mL [30]: 99.1%; Activity [31]: 2.28%
